# Experiments:
# Type in all cases: functional
# Escherichia coli = experiment: Antibacterial activity against Escherichia coli ATCC 25922 after 20 hrs by broth microdilution method; details: ATCC 25922, 20 h
# In short: (§1)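 MIC by two-fold dilution series (1/2 to 1/1024) of a 2048 µg/mL DMSO stock in cation-adjusted Müller-Hinton broth. Inoculum from colonies of 24 h Columbia blood agar culture, adjusted to 0.5 McFarland, diluted to 1 × 10^6 CFU/mL and added 1:1 to compound broth. Incubated 37 °C, 20 h. MIC is the lowest concentration with no turbidity or growth button, read by eye. Run in duplicate.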
# Bacillus cereus = experiment: Antibacterial activity against Bacillus cereus ATCC 13061 after 20 hrs by broth microdilution method; details: ATCC 13061, 20 h; in short: as §1
# Candida albicans = experiment: Antifungal activity against Candida albicans ATCC 90028 after 24 hrs by broth microdilution method; details: ATCC 90028, 24 h
# In short: (§2)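 Two-fold dilutions (1/2 to 1/1024) of a 2048 µg/mL DMSO stock made in Sabouraud broth. Yeast inoculum from colonies of 24 h Sabouraud dextrose agar culture, 0.5 McFarland, diluted in sterile water to 10^5 CFU/mL and added in equal volume to broth. Incubated 37 °C, 24 h (C. albicans) or 48 h (C. parapsilosis). MIC read by eye as lowest concentration without turbidity or growth button. Run in duplicate.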
# Pseudomonas aeruginosa = experiment: Antibacterial activity against Pseudomonas aeruginosa ATCC 27853 after 20 hrs by broth microdilution method; details: ATCC 27853, 20 h; in short: as §1
# Staphylococcus aureus = experiment: Antibacterial activity against Staphylococcus aureus ATCC 25923 after 20 hrs by broth microdilution method; details: ATCC 25923, 20 h; in short: as §1
# Enterobacter cloacae = experiment: Antibacterial activity against Enterobacter cloacae ATCC 49141 after 20 hrs by broth microdilution method; details: ATCC 49141, 20 h; in short: as §1
# Acinetobacter baumannii = experiment: Antibacterial activity against Acinetobacter baumannii ATCC 19606 after 20 hrs by broth microdilution method; details: ATCC 19606 = CIP 70.34 = JCM 6841, 20 h; in short: as §1
# Candida parapsilosis = experiment: Antifungal activity against Candida parapsilosis ATCC 22019 after 48 hrs by broth microdilution method; details: Lodderomyces parapsilosis, ATCC 22019, 48 h; in short: as §2
Compound,MIC (Escherichia coli) [µg/mL],MIC (Bacillus cereus) [µg/mL],MIC (Candida albicans) [µg/mL],MIC (Pseudomonas aeruginosa) [µg/mL],MIC (Staphylococcus aureus) [µg/mL],MIC (Enterobacter cloacae) [µg/mL],MIC (Acinetobacter baumannii) [µg/mL],MIC (Candida parapsilosis) [µg/mL]
O=C(NNC(=S)Nc1ccc(OC(F)(F)F)cc1)c1ccc(S(=O)(=O)c2ccccc2)cc1,128,32,64,64,256,128,64,64
O=C(NNC(=S)Nc1ccc(OC(F)(F)F)cc1)c1ccc(S(=O)(=O)c2ccc(Br)cc2)cc1,128,32,64,64,512,128,64,64
COc1cc(NC(=S)NNC(=O)c2ccc(S(=O)(=O)c3ccccc3)cc2)cc(OC)c1OC,128,16,64,64,128,128,32,64
COc1cc(NC(=S)NNC(=O)c2ccc(S(=O)(=O)c3ccc(Br)cc3)cc2)cc(OC)c1OC,128,16,64,64,128,128,32,64
O=S(=O)(c1ccccc1)c1ccc(-c2n[nH]c(=S)n2-c2ccc(OC(F)(F)F)cc2)cc1,128,32,128,64,256,128,32,64
O=S(=O)(c1ccc(Br)cc1)c1ccc(-c2n[nH]c(=S)n2-c2ccc(OC(F)(F)F)cc2)cc1,256,32,128,64,512,256,32,64
COc1cc(-n2c(-c3ccc(S(=O)(=O)c4ccccc4)cc3)n[nH]c2=S)cc(OC)c1OC,128,16,64,64,128,128,32,32
COc1cc(-n2c(-c3ccc(S(=O)(=O)c4ccc(Br)cc4)cc3)n[nH]c2=S)cc(OC)c1OC,128,8,64,64,128,128,32,16
O=S(=O)(c1ccccc1)c1ccc(-c2nnc(Nc3ccc(OC(F)(F)F)cc3)s2)cc1,128,32,64,64,512,128,32,64
O=S(=O)(c1ccc(Br)cc1)c1ccc(-c2nnc(Nc3ccc(OC(F)(F)F)cc3)s2)cc1,128,32,128,64,512,128,32,64
COc1cc(Nc2nnc(-c3ccc(S(=O)(=O)c4ccccc4)cc3)s2)cc(OC)c1OC,128,16,64,64,512,128,32,64
COc1cc(Nc2nnc(-c3ccc(S(=O)(=O)c4ccc(Br)cc4)cc3)s2)cc(OC)c1OC,64,16,64,64,512,128,32,64
NCC[C@H](O)C(=O)N[C@@H]1C[C@H](N)[C@@H](O[C@H]2O[C@H](CN)[C@@H](O)[C@H](O)[C@H]2O)[C@H](O)[C@H]1O[C@H]1O[C@H](CO)[C@@H](O)[C@H](N)[C@H]1O [AMIKACIN],2,–,–,2,2,–,–,–
OC(Cn1cncn1)(Cn1cncn1)c1ccc(F)cc1F [FLUCONAZOLE],–,–,–,–,–,–,–,2

# Reference: ChEMBL document CHEMBL1944534, “New heterocyclic compounds from 1,2,4-triazole and 1,3,4-thiadiazole class bearing diphenylsulfone moieties. Synthesis, characterization and antimicrobial activity evaluation” (2012)
